An excerpt weighted towards active compounds, which were near 2.3% of everything screened.
TRPC4 block: inhibitors of mouse TRPC4 channel | 0.39% of 300,000 active | AID 2247 | B-score at 10 µM | HEK293 TRPC4beta/mu-opioid, DAMGO-evoked Fluo4 calcium flux; stronger effect = lower value | Q9QUQ5;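 active = B-score over 3 SD under the library average, no early fluorescence shift, positive overall ratio signal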
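Assay system: Stable TRPC4beta/mu-opioid receptor HEK293 cells | Reagent: DAMGO in two steps, submaximal then maximal | Compound dosing: Single concentration per test compound | Signal: Fluo4 Ca2+ flux fluorescence | Evaluation: Per-well B score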
TRPC6 inhibitor: inhibitors of mouse TRPC6 channel; HEK293-TRPC6, membrane potential dye, ACh-evoked depolarization; stronger effect = lower value; B-score at 10 µM; 1.1% of 310,000 active;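 active = B-score under library mean minus 3 SD, initial fluorescence not abnormally high, positive integrated signal ratio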;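 note: B-score derived from integrated fluorescence ratio over the kinetic read; more negative B-score means stronger inhibition of depolarization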
Target sequence (Q61143 whole entry, looked up): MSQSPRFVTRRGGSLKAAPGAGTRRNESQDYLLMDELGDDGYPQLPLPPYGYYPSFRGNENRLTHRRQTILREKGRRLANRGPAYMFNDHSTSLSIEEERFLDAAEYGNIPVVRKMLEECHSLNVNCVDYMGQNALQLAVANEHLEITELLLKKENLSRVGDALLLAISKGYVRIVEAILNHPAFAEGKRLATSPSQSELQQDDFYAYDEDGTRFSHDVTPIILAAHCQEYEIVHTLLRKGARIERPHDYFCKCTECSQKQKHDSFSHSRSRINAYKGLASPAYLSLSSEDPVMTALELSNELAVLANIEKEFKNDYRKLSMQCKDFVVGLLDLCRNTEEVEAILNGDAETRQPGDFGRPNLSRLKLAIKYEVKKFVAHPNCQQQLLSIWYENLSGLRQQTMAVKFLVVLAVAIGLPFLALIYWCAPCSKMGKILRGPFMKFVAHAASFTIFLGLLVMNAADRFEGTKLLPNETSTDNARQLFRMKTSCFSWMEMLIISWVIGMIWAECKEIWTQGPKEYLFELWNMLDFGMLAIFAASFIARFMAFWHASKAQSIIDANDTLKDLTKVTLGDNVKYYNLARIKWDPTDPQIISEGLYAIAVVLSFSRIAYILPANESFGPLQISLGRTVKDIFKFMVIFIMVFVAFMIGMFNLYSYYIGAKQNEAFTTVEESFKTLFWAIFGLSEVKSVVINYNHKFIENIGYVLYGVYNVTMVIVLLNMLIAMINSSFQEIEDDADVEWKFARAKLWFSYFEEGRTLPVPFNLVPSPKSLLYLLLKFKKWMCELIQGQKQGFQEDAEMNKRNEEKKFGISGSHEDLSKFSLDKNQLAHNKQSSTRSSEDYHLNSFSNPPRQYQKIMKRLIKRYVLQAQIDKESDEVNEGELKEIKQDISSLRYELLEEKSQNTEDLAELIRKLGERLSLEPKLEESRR
TRPC4 PAM: allosterically enhances the mouse TRPC4 cation channel; Q9QUQ5; HEK293 TRPC4beta/mu-opioid, DAMGO EC20, Fluo-4 Ca2+ flux; stronger effect = higher value; B-score at 10 µM; 0.42% of 310,000 active;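 active = B-score of calcium response area above 5 SD of library B-scores, with initial fluorescence ratio within 5 SD of library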
TRPC4 act: activators of mouse TRPC4 channel. Q9QUQ5. B-score at 10 µM. AID 2237. 0.49% of 310,000 active. HEK293 TRPC4beta/mu-opioid, Fluo4 calcium fluorescence; stronger effect = higher value;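 active = B-score above 5 SD of library B-scores, and initial fluorescence ratio not above library mean plus 5 SD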;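 note: positive B-score marks a calcium rise read as TRPC4 activation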
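Incubation: 45 min room-temperature Fluo4 loading, 110 s read / System: HEK293 cells stably co-expressing mouse TRPC4beta and mu-opioid receptor / Signal: Fluo4 fluorescence, kinetic / Control set: buffer (low) and maximal DAMGO (high) / Measure: integrated baseline-normalised fluorescence ratio, converted to per-well B score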
TRPC6 act: activators of mouse TRPC6 channel; B-score at 10 µM; HEK293-TRPC6 membrane potential dye fluorescence; stronger effect = higher value; 0.13% of 310,000 active; AID 2550;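 active = B-score of the integrated fluorescence ratio above library mean plus 3 SD, and starting fluorescence ratio within library mean plus 5 SD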;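 note: higher score means more depolarization so channel activation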
TRPC4 sel inh 2: second selectivity test of TRPC6 inhibitors: effect on mouse TRPC4. shares compounds with TRPC6 inhibitor. HEK293 TRPC4/MOR, membrane potential dye fluorescence; channel activated by saturating DAMGO dose. 42% of 920 active. inhibition, % at 10 µM;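 active = compounds whose fluorescence signal differed from control wells by over 3 SD, either direction, in both duplicate plates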
TRPC4 spec: mouse TRPC4 off-target activity of TRPC6 inhibitors; HEK293 TRPC4/mu-opioid, membrane potential fluorescence; activity change, negative = inhibition, % at 10 µM; shares compounds with TRPC6 inhibitor; 61% of 920 active;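 active = rise or fall in signal beyond 3 SD of buffer-only wells in both replicate plates, either sign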;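 note: integrated kinetic ratio of fluorescence range over baseline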
HEK293 MPD ctr 2-1: second counter-screen for TRPC6 inhibitors: parental HEK293 cells | shares compounds with TRPC6 inhibitor | parental HEK293 membrane potential dye fluorescence; maximal acetylcholine challenge after compound addition | signal change vs control, % at 10 µM | 31% of 920 active | AID 2779;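 active = membrane potential signal moving either way by over 3 SD of the maximum-effect control, in both duplicate plates, meaning non-specific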
HEK293 MPD ctr-1: checks TRPC6 inhibitor effects in parental HEK293 cells. parental HEK293 membrane potential dye fluorescence. membrane potential signal change, % at 10 µM. shares compounds with TRPC6 inhibitor. 60% of 920 active. AID 2780;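 active = membrane potential signal shifting up or down by more than 3 SD of buffer-only wells, on both duplicate plates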
HEK293 MPD ctr-2: checks TRPC6 modulator effects in parental HEK293 cells | membrane potential signal change, % at 10 µM | membrane potential dye fluorescence | shares compounds with TRPC6 inhibitor | AID 488924 | 51% of 2,400 active;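 active = membrane potential signal moves up or down beyond 5 SD from buffer-only wells, on both duplicate plates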
HEK293 MPD ctr 2-2: parental HEK293 nonspecific activity of TRPC6 modulators, second screen; shares compounds with TRPC6 inhibitor; membrane potential dye fluorescence; after compound, maximal acetylcholine stimulation; inhibition, % at 10 µM; 14% of 2,400 active; AID 488926;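 active = membrane potential signal drops by more than 5 SD from the mean control signal, in both duplicate plates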
TRPC4 ctr mod: selectivity of TRPC6 modulators against mouse TRPC4. 69% of 2,400 active. shares compounds with TRPC6 inhibitor. percent change from control (negative = decrease, positive = increase), % at 10 µM. HEK293 TRPC4/mu-opioid, membrane potential fluorescence. AID 488927;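 active = membrane potential signal moved up or down beyond 5 SD of buffer control wells, in both duplicate plates, actives on both sides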
TRPC4 ctr inh 2: second check of whether TRPC6 modulators also affect mouse TRPC4; HEK293 TRPC4/mu-opioid, membrane potential dye fluorescence; stimulated with maximal-effect DAMGO; 55% of 2,400 active; shares compounds with TRPC6 inhibitor; inhibition, % at 10 µM;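 active = drop in membrane potential signal beyond 5 SD of the control wells in both duplicate plates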;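 note: TRPC4 counter screen for TRPC6 hits run under conditions tuned for TRPC6 not TRPC4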
TRPC6 block conf: confirmation of mouse TRPC6 inhibitors; shares compounds with TRPC6 inhibitor; HEK293-TRPC6, membrane potential dye, ACh-evoked depolarization; inhibition, % at 10 µM; 43% of 3,300 active; AID 488960;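 active = fluorescence ratio falls more than 5 SD below the full-stimulation control mean, in both duplicate runs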;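 note: integrated fluorescence ratio of peak minus minimum over baseline after agonist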
TRPC6 act confirm: mouse TRPC6 activator confirmation; shares compounds with TRPC6 inhibitor; HEK293-TRPC6 membrane potential dye fluorescence, FDSS; activation, % at 10 µM; 11% of 2,800 active; AID 488961;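 active = ratio signal rise beyond 5 SD above unstimulated control wells' mean, seen in both duplicate runs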
Large screens that a line does not name were inactive (follow-up assays come after a bar, where shown).

CCCCC(=O)NC(c1ccc(Cl)cc1Cl)c1ccc2cccnc2c1O (stereo unspecified)	TRPC6 inhibitor -5.2 | HEK293 MPD ctr-2 -154% | HEK293 MPD ctr 2-2 inactive | TRPC4 ctr mod -30% | TRPC4 ctr inh 2 inactive | TRPC6 block conf inactive | TRPC6 act confirm inactive
CC(C)N(CC#CC(O)(c1ccccc1)c1ccccc1)C(C)C	TRPC6 inhibitor -6.41 | HEK293 MPD ctr-2 115.0% | HEK293 MPD ctr 2-2 96.0% | TRPC4 ctr mod 22.5% | TRPC4 ctr inh 2 inactive | TRPC6 block conf 73.0%
CCn1c2ccccc2c2cc(NC(=O)c3ccco3)ccc21	none
CN(C)c1ccc(-c2nnc(-c3ccccc3F)o2)cc1	none
O=C(CN1CCCC1)N1CCCc2c1c(=O)oc1ccc(OCc3ccccc3)cc21	TRPC6 inhibitor -6.5 | HEK293 MPD ctr-2 inactive | HEK293 MPD ctr 2-2 inactive | TRPC4 ctr mod inactive | TRPC4 ctr inh 2 70% | TRPC6 block conf inactive | TRPC6 act confirm inactive
Cc1ccc(C)c(N2CCN(CCCNC(=O)Cn3cc4c(n3)CCC(C)C4)CC2)c1 (stereo unspecified)	TRPC6 act 14 | HEK293 MPD ctr-2 94% | HEK293 MPD ctr 2-2 inactive | TRPC4 ctr mod 16% | TRPC4 ctr inh 2 62% | TRPC6 block conf inactive | TRPC6 act confirm inactive
N#C/C(=C(/O)c1ccc(Cl)c([N+](=O)[O-])c1)c1nc2ccccc2[nH]1	none
Cc1c(C)n(CCN(C)C)c2ncnc(NCc3ccccc3)c12	none
Cc1ccc(S(=O)(=O)NNC(=O)C2CCN(Cc3ccccc3)CC2)cc1	TRPC6 inhibitor -14.6 | TRPC4 sel inh 2 inactive | TRPC4 spec inactive | HEK293 MPD ctr 2-1 -14.5% | HEK293 MPD ctr-1 0.1% | TRPC6 block conf 83.5% | TRPC6 act confirm inactive
COc1ccc(-c2cn(-c3ccc(Br)cc3)c3[n+]2CCS3)cc1	TRPC6 inhibitor -5.9 | HEK293 MPD ctr-2 inactive | HEK293 MPD ctr 2-2 inactive | TRPC4 ctr mod inactive | TRPC4 ctr inh 2 inactive | TRPC6 block conf inactive | TRPC6 act confirm inactive
Cc1ccccc1Nc1c(-c2ccc(N3CCOCC3)cc2)nc2cnccn12	none
CCOc1ccc(-c2nc(CS(=O)(=O)CC(=O)NCc3ccc(F)cc3)c(C)o2)cc1	none
N#Cc1nc(/C=C/c2ccccc2)oc1NCCCN1CCOCC1	TRPC6 inhibitor -7.1 | TRPC4 sel inh 2 inactive | TRPC4 spec inactive | HEK293 MPD ctr 2-1 inactive | HEK293 MPD ctr-1 inactive | TRPC6 block conf inactive | TRPC6 act confirm inactive
Cc1[nH]c2ccc(C(=O)OCCN(C)C)cc2c1C	none
c1ccc(COc2ccccc2CNC23CC4CC(CC(C4)C2)C3)cc1	TRPC6 inhibitor -6.3, TRPC6 act 25 | HEK293 MPD ctr-2 922% | HEK293 MPD ctr 2-2 inactive | TRPC4 ctr mod 196% | TRPC4 ctr inh 2 73% | TRPC6 block conf 65% | TRPC6 act confirm 266%
C=C(C)CC1(NC(C)c2ccccc2)CCCCC1 (stereo unspecified)	TRPC6 inhibitor -5.1 | HEK293 MPD ctr-2 inactive | HEK293 MPD ctr 2-2 inactive | TRPC4 ctr mod 24% | TRPC4 ctr inh 2 inactive | TRPC6 block conf inactive | TRPC6 act confirm inactive
CCCCn1c2c(c(=N)c3ccccc31)CCC2	TRPC6 inhibitor -7.2 | TRPC4 sel inh 2 60% | TRPC4 spec -29% | HEK293 MPD ctr 2-1 -20% | HEK293 MPD ctr-1 -508% | TRPC6 block conf 83% | TRPC6 act confirm inactive
CCN1CCCC1CNC(=O)c1cc(OC)c(OC)c(OC)c1 (stereo unspecified)	none
COc1ccc(C(C)=O)cc1CSc1nnc2c(Cl)cc(Cl)cn12	TRPC6 inhibitor -6.95 | HEK293 MPD ctr-2 -342.0% | HEK293 MPD ctr 2-2 65.0% | TRPC4 ctr mod -68.5% | TRPC4 ctr inh 2 71.5% | TRPC6 block conf 64.5% | TRPC6 act confirm inactive
Cc1cc(Nc2cccc([N+](=O)[O-])c2)c2cccc(C)c2n1	TRPC6 inhibitor -6.8 | TRPC4 sel inh 2 62.0% | TRPC4 spec -24.2% | HEK293 MPD ctr 2-1 43.0% | HEK293 MPD ctr-1 -443.5% | TRPC6 block conf inactive | TRPC6 act confirm inactive
CC(C)[N+](C)(CCOC(=O)C1c2ccccc2Oc2ccccc21)C(C)C	TRPC6 inhibitor -9.5 | TRPC4 sel inh 2 inactive | TRPC4 spec inactive | HEK293 MPD ctr 2-1 -18% | HEK293 MPD ctr-1 inactive | TRPC6 block conf 105% | TRPC6 act confirm inactive
O=C(Nc1ccc2c(c1)Cc1ccccc1-2)c1cccnc1	none
COc1ccc(S(=O)(=O)NC(C)C(=O)Nc2ccc3c(c2)OCCO3)cc1OC (stereo unspecified)	TRPC6 inhibitor -6.1 | HEK293 MPD ctr-2 inactive | HEK293 MPD ctr 2-2 inactive | TRPC4 ctr mod inactive | TRPC4 ctr inh 2 inactive | TRPC6 block conf inactive | TRPC6 act confirm inactive
OC(CCN1CCCCC1)(c1ccccc1)C1CCCCC1 (stereo unspecified)	TRPC6 inhibitor -5.18 | HEK293 MPD ctr-2 208.5% | HEK293 MPD ctr 2-2 80.0% | TRPC4 ctr mod 42.0% | TRPC4 ctr inh 2 inactive | TRPC6 block conf 78.5%
CC(C)Cc1nnc(NC(=O)c2ccc(N3CCCC3=O)cc2)s1	none
CCOc1ccc(C2Nc3cccc4cccc(c34)N2)cc1OC	none
Cc1nn(Cc2noc(C(=O)NCc3ccccn3)n2)c(C)c1Br	none
COc1ccc(CCNC(=O)CCc2cn(C)c3ccccc23)c(OC)c1OC	none

Bioassay records (PubChem BioAssay)
